According to ChEMBL document CHEMBL1141188, “Methyl substitution on the piperidine ring of N-[omega-(6-methoxynaphthalen-1-yl)alkyl] derivatives as a probe for selective binding and activity at the sigma(1) receptor” (J Med Chem, 2005):

What was measured:
[1] = target: Sigma non-opioid intracellular receptor 1 (Rattus norvegicus) (UniProt Q9R0C9); assay: Percentage inhibition of rat C6 glioma cell proliferation mediated by sigma 1 receptor at 50 uM
[2] = target: Sigma non-opioid intracellular receptor 1 (Cavia porcellus, UniProt Q60492); assay: Displacement of [3H](+)-pentazocine from sigma 1 receptor in guinea pig brain membranes; type: cell membranes, Membrane
Sigma non-opioid intracellular receptor 1, sequence (Q60492 whole entry): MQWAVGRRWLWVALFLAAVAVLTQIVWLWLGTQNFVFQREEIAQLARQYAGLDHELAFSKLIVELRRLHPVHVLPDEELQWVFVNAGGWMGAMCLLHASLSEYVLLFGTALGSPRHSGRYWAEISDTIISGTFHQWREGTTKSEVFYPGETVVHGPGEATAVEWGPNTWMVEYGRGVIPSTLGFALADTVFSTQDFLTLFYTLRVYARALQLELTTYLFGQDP

Sigma 2 receptor = assay: Displacement of [3H]DTG from sigma 2 receptor in rat liver membranes; type: cell membranes, Membrane
[3] = target: T1, 3-beta-hydroxysteroid-Delta(8),Delta(7)-isomerase (Cavia porcellus, UniProt Q60490); assay: Displacement of [3H](+/-)-emopamil from delta8-delta7 sterol isomerase (SI) site in guinea pig liver membranes; type: cell membranes, Membrane
T1 sequence (Q60490 whole entry): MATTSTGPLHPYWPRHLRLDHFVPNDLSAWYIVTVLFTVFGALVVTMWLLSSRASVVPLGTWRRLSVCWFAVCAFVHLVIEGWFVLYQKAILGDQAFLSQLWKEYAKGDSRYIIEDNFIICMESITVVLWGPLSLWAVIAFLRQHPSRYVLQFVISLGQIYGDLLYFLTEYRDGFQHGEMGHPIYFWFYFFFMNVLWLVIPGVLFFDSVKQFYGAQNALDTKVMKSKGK
Outline: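 Guinea pig liver membranes with (±)-[3H]emopamil; (±)-ifenprodil defined nonspecific binding. IC50 from six to nine concentrations, two or three duplicate experiments; Ki by nonlinear curve fitting.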

[4] = target: Sigma non-opioid intracellular receptor 1 (Cavia porcellus) (UniProt Q60492); assay: […] rat sigma 2 receptor over guinea pig sigma 1 receptor
Sigma non-opioid intracellular receptor 1 (Cavia porcellus), sequence (Q60492 whole entry): as the sequence (Q60492 whole entry) above

Cavia porcellus = species: Cavia porcellus; assay: Selectivity for guinea pig delta8-delta7 sterol isomerase (SI) site over guinea pig sigma 1 receptor

Sigma non-opioid intracellular receptor 1 (Rattus norvegicus), sequence (Q9R0C9 whole entry): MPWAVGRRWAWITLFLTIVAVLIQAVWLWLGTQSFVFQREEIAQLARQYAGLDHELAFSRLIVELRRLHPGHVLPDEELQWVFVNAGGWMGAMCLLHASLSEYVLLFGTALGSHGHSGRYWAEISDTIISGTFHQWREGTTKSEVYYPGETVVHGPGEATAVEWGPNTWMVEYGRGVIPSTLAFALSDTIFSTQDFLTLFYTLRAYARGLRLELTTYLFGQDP

SMILES | inhibition [1] [%] | Ki [2] [nM] | Ki (Sigma 2 receptor) [nM] | Ki [3] [nM] | Ratio Ki [4] | Ratio Ki (Cavia porcellus)
O=C(Cc1ccc(Cl)c(Cl)c1)OCCN1CCCC1 | 25 |  |  |  |  | 
COc1ccc2c(c1)CCCC2CCCCN1CCCCC1 (configuration not stated) | 47 | 1.01 | 48.7 | 3.57 | 48 | 3.5
COc1ccc2c(c1)CCCC2CCCN1CCCCC1 (configuration not stated) |  | 1.2 | 26.2 | 17.9 | 22 | 15
COc1ccc2c(CCCN3CCC(C)CC3)cccc2c1 |  | 1.5 | 38.9 | 19.5 | 26 | 13
COc1ccc2c(CCCN3CCCCC3)cccc2c1 |  | 7.8 | 175 | 37.6 | 22 | 4.8
COc1ccc2c(c1)CCCC2CCCCN1CCC(C)(C)CC1 (configuration not stated) |  | 0.3 | 17.5 | 4.11 | 58 | 14
COc1ccc2c(CCCCN3CCCCC3(C)C)cccc2c1 |  | 22.2 | 28.6 | 11.7 | 1.3 | 0.5
COc1ccc2c(c1)CCCC2CCCCN1CCCC(C)(C)C1 (configuration not stated) | 31 |  |  |  |  | 
COc1ccc2c(CCCN3CCCC[C@H]3C)cccc2c1 |  | 1.83 | 86.2 | 11.1 | 47 | 6.1
COc1ccc2c(CCCCN3CCC[C@H](C)C3)cccc2c1 |  | 0.66 | 32.7 | 2.81 | 50 | 4.3
COc1ccc2c(c1)CCCC2CCCN1CCCCC1(C)C (configuration not stated) |  | 178 | 115 | 16.4 | 0.6 | 0.1
COc1ccc2c(CCCCN3CCCC(C)(C)C3)cccc2c1 |  | 0.36 | 67.4 | 1.89 | 187 | 5.3
c1ccc(CCN2CCCCC2)cc1 | 5 |  |  |  |  | 
COc1ccc2c(CCCN3CCC[C@H](C)C3)cccc2c1 |  | 3.32 | 59.3 | 3.41 | 18 | 1
COc1ccc2c(c1)CCCC2CCCN1CCC(C)CC1 (configuration not stated) |  | 1.78 | 31.4 | 5.34 | 18 | 3
COc1ccc2c(c1)CCCC2CCCN1CCC(C)(C)CC1 (configuration not stated) |  | 1.18 | 31.4 | 5.39 | 27 | 3
COc1ccc2c(CCCCN3CCC(C)CC3)cccc2c1 |  | 0.03 | 17.9 | 8.04 | 597 | 268

SMILES | inhibition [1] [%] | Ki [2] [nM] | Ki (Sigma 2 receptor) [nM] | Ki [3] [nM] | Ratio Ki [4] | Ratio Ki (Cavia porcellus)
COc1ccc2c(c1)CCCC2CCCN1CCCC(C)(C)C1 (configuration not stated) | 47 |  |  |  |  | 
COc1ccc2c(c1)CCCC2CCCCN1CCC(C)CC1 (configuration not stated) | 53 | 0.42 | 36.3 | 5.55 | 86 | 13
CC(C)=CCN1CC[C@]2(C)c3cc(O)ccc3C[C@H]1[C@H]2C [(+)-PENTAZOCINE] | 35 |  |  | > 10000 |  | 
COc1ccc2c(CCCN3CCCC[C@@H]3C)cccc2c1 |  | 7.05 | 104 | 46.5 | 15 | 6.6
CCCN(CCC)CCc1ccc(OC)c(OCCc2ccccc2)c1 |  |  | 212 | 14.6 |  | 
COc1ccc2c(CCCN3CCCC(C)(C)C3)cccc2c1 |  | 0.35 | 238 | 8.71 | 680 | 25
COc1ccc2c(CCCN3CCC(C)(C)CC3)cccc2c1 |  | 1.47 | 26.3 | 9.04 | 18 | 6.1
COc1ccc2c(CCCN3CCC[C@@H](C)C3)cccc2c1 |  | 1.35 | 60.2 | 19.3 | 45 | 14
COc1ccc2c(CCCN3CCCCC3(C)C)cccc2c1 |  | 1060 | 94 | 14.9 | 0.09 | 0.014
COc1ccc2c(CCCCN3CCCC[C@H]3C)cccc2c1 |  | 1.43 | 49.2 | 6.44 | 34 | 4.5
COc1ccc2c(CCCCN3CCCC[C@@H]3C)cccc2c1 |  | 0.5 | 53.8 | 7.2 | 108 | 14
COc1ccc2c(CCCCN3CCC[C@@H](C)C3)cccc2c1 |  | 0.24 | 64 | 14.6 | 266 | 61
COc1ccc2c(c1)CCCC2CCCCN1CCCCC1(C)C (configuration not stated) |  | 6.16 | 29.5 | 8.97 | 4.8 | 1.4
Cc1ccccc1NC(=N)Nc1ccccc1C | 20 |  |  |  |  | 
CC(C(O)c1ccc(O)cc1)N1CCC(Cc2ccccc2)CC1 (racemic) [IFENPRODIL] |  |  |  | 4.7 |  | 
COc1ccc2c(CCCCN3CCC(C)(C)CC3)cccc2c1 |  | 2.25 | 17.9 | 1.82 | 8 | 0.8
COc1ccc2c(CCCCN3CCCCC3)cccc2c1 |  | 1.14 | 151 | 19.5 | 132 | 17
